Out of some 300,000 compounds screened, about 4,400 (1.5%) were called active. The sample holds actives, similar compounds and a random draw of the others, so the mix is not that of the screen.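 Rule for the calls: active = mean inhibition across valid replicates above about 55% (limit read from the data); inconclusive = mean below that limit but half or more replicates reach it; inactive = mean below it, under half of replicates reach it.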

In general, inhibition refers to the change of the read-out against control, counted positive when it falls.

This test is described as follows: inhibitors of intracellular T. cruzi growth, primary screen, luminescence, NIH3T3 host cells (AID 1885).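 Note: signal also drops with host cell toxicity which is not excluded here; 0% = plate median of DMSO wells and 100% = zero luminescence signal; higher percent means less beta-gal luminescence so fewer parasites.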 As to conditions: T. cruzi beta-gal in NIH3T3, luminescence, 90 h; active compounds read high; concentration not given here. A digest of the protocol:
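Read-out: Parasite load inhibition, % | Test system: Mouse NIH/3T3 fibroblasts infected with β-gal-expressing T. cruzi Tulahuen C4 | Amount: 5,000 cells/well | Medium: DMEM, 2% fetal bovine serum | Signal: GalScreen β-gal luminescence, detergent lysis, 60 min | Timing: 3 h attach, ≥90 h co-culture | Also added: Tulahuen C4 trypomastigotes, 5000/well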
For `COc1cccc(CN2CCCC(C(=O)c3ccccc3SC)C2)c1O` (stereo not given), the inhibition was 0.0491% (inactive).

For the compound `COc1ccc(Br)cc1CNCCc1cccc(Cl)c1`, the inhibition is 56.8% (active).

Take `CC1=C(C(=O)Nc2ccccc2)SCCO1`: the inhibition was -24.2% (inactive).

`CC(=O)c1c(O)n(C2CCCCCC2)c(=O)[nH]c1=O`: the inhibition is -10.9% (inactive).

`COc1ccc(N2C(=O)/C(=C/c3ccco3)C(=O)NC2=S)cc1`: the inhibition is -2.75% (inactive).

Turning to `CCN1CC2C3CCC(C)(O3)C2C1` (stereo not given), the inhibition was -4.25% (inactive).

`c1ccc(CCN2CCC3(CC2)OCCO3)cc1`: the inhibition is 8.57% (inactive).

Regarding `COC(=O)C(c1ccccc1)N1CCCCCC1` (stereo not given), the inhibition is -2.88% (inactive).

Turning to `CCCCCCCCCCCCn1ccc(=N)cc1`, the inhibition was 58.9% (active).

As to `CC(C)Oc1cccc(C(=O)C2CCCN(C3CCOCC3)C2)c1` (stereo not given), the inhibition was -14% (inactive).

In the case of `COc1ccccc1-n1c(O)c(C=NC2CC2)c(=O)[nH]c1=O`, the inhibition is -10.6% (inactive).

Regarding `CN1CCC(OC(=O)c2cccc(F)c2)CC1`, the inhibition is 58.3% (active).

`Cc1ccc(C)c(NC2=NCCCS2)c1`: the inhibition was 8.9% (inactive).

For `O=C1N=c2ccccc2=C/C1=C\c1c(O)[nH]c(=S)[nH]c1=O`, the inhibition is -14% (inactive).

As for `COc1cccc(OC)c1C(=O)NC(=S)N1C[C@H]2C[C@H](C1)c1cccc(=O)n1C2`, the inhibition is 0.307% (inactive).

Consider `C=CCN1C(=O)NC(=O)/C(=C/c2ccc(OCC(=O)Nc3ccc(C)cc3)cc2)C1=O`, for which the inhibition is 12.8% (inactive).

Consider `CCOP(=O)(OCC)C(NC(=O)NC)C(N)=O` (stereo not given), for which the inhibition is 2.29% (inactive).

`COc1ccccc1N1CCN(C(CNC(=O)Oc2ccccc2)c2cccnc2)CC1` (stereo not given): the inhibition was 61.2% (active).

As to `CCC/C(=N\O)c1c[nH]c2ccccc12`, the inhibition is -2.44% (inactive).

For the compound `O=C(NCC(c1cccnc1)N1CCN(c2ccccc2)CC1)Oc1ccccc1` (stereo not given), the inhibition is 64.2% (active).

`COc1ccc(CNCCc2c[nH]c3ccccc23)cc1OC`: the inhibition is 8.16% (inactive).

As for `CCc1nc2ccccc2c(=O)n1-c1cccc(OC)c1`, the inhibition is -3.64% (inactive).

Consider `COc1ccc(-n2c(O)c(C(C)=Nc3ccc4c(c3)CCC4)c(=O)[nH]c2=O)cc1`, for which the inhibition was -27.7% (inactive).

`CN1C2C=C(N(C(=O)c3ccc(Cl)cc3)c3ccccc3)CC1CC2` (stereo not given): the inhibition is 9.22% (inactive).

Turning to `O=C(c1ccccc1[N+](=O)[O-])N1CCC2(CC1)OCCO2`, the inhibition was -12.5% (inactive).

In the case of `CCOc1ccc(CN(CCCl)CCCl)cc1C(=O)OC`, the inhibition is -1.04% (inactive).

Consider `CC(C)c1ccc(-n2c(O)c(/C=N/N3CCOCC3)c(=O)[nH]c2=S)cc1`, for which the inhibition was -9.55% (inactive).

Turning to `COc1cc(C(c2c(O)c3ccccc3oc2=O)c2c(C)n(C)n(-c3ccccc3)c2=O)ccc1O` (stereo not given), the inhibition is -33% (inactive).

Turning to `Cc1ccc(-c2nn(CCC#N)cc2C(=O)O)cc1C`, the inhibition was -14.3% (inactive).

For the compound `COc1ccc(CNCCc2ccc3c(c2)OCO3)c(OC)c1OC`, the inhibition is 50.2% (inactive).

Take `CCOc1ccc(-c2cc(C)[n+](CCN(CC)CC)c(-c3ccc(OCC)cc3)c2)cc1`: the inhibition is 64.1% (active).

For the compound `Cc1ccc(C2CN(C)CC2C(=O)c2ccc(F)cc2)cc1` (stereo not given), the inhibition is -5.25% (inactive).

For `CC1=CC(=Cc2sc3ccccc3[n+]2C)C=C(C)O1`, the inhibition was 81.1% (active).

`C[C@@]1([C@@H](NP(=O)(c2ccccc2)c2ccccc2)c2ccccc2)C[C@H]1CCO`: the inhibition is 1% (inactive).

Take `O=C(NC(c1ccc(Cl)cc1)P(=O)(Oc1ccccc1)Oc1ccccc1)OCc1ccccc1` (stereo not given): the inhibition was 12.3% (inactive).

Source of the values: PubChem BioAssay AID1885 (Broad Institute, 2009).
